The text below walks through data of ChEMBL document CHEMBL5712094, “The Gridlock transcriptional repressor impedes vertebrate heart regeneration by restricting expression of lysine methyltransferase” (2020).

The target of assay [1] is N-lysine methyltransferase SMYD2 (Homo sapiens) (UniProt Q9NRG4). The assay can be described thus: Inhibition of Smyd2 KMT activity in human HEK 293T cells co-transfected with Flag-STAT3 and HA-Smyd2b assessed as decrease in Stat3 phosphorylation at 15 to 25 uM for 6 hrs by Co-IP assay. The format is cell-based. The note with it: dose 15-25 µM. The method in brief:
(§1)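 HEK 293T cells were co-transfected with Flag-Stat3 and HA-Smyd2b. Compound was added at 15 or 25 µM for 6 h, or at 2.5 or 5 µM for 28 h, before harvest at 48 h post-transfection. Lysates were made in denaturing buffer with 1% SDS at 100°C for 20 min, then diluted to 0.1% SDS. Stat3 was immunoprecipitated with anti-Flag beads for 4 h. Blots were probed for methyl-lysine and P-Stat3, normalized to Flag-Stat3. n=3.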

Assay [2] has the same target. The experiment in a line: Inhibition of Smyd2 KMT activity in human HEK 293T cells co-transfected with Flag-STAT3 and HA-Smyd2b assessed as decrease in Stat3 methylation at 15 to 25 uM for 6 hrs by Co-IP assay. In kind it is cell-based. Conditions: dose 15-25 µM. Summed up: as §1
A short description of assay [3]: In vivo inhibition of Smyd2 KMT activity in Zebrafish assessed as decrease in cardiomyocyte proliferation at 10 uM by immunostaining analysis relative to control. The note with it: Danio rerio, Cardiac muscle cell. In kind it is functional. Summed up: (§2)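 Adult zebrafish (WT siblings or grl5nt−/− mutants) underwent ventricular apex resection. Bath treatment in aquarium water ran from 6 to 7 dpa, with 0.5‰ DMSO as the vehicle control. Hearts were fixed at 7 dpa in 4% PFA and cut as 10 µm cryosections. Sections were given antigen retrieval at 98°C for 20 min, then stained for PCNA and Mef2. For each heart, 4-6 sections with the largest injury were imaged with a 10× objective. PCNA+Mef2+/Mef2+ cells were counted in a fixed region around the injury, and the section values were averaged per heart. n=5-11 fish.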

Assay [4] has as its system Cardiac Muscle Cell. The assay can be described thus: In vivo inhibition of Smyd2 KMT activity in grl5nt-/- mutant Zebrafish assessed as decrease in cardiomyocyte proliferation at 10 uM by immunostaining analysis. In kind it is functional, cell-based. The note with it: Danio rerio. Summed up: as §2
In assay [5] the test system is Cardiac Muscle Cell. The assay can be described thus: In vivo inhibition of Smyd2 KMT activity in grl5nt-/- mutant Zebrafish assessed as decrease in p-STAT3 level cardiomyocyte at 10 uM by immunostaining analysis. The note with it: Danio rerio. The format is functional, cell-based. Summed up:
(§3)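 grl5nt−/− zebrafish underwent ventricular resection and were bath-treated in aquarium water from 6 to 7 dpa, with 0.5‰ DMSO as vehicle. Cryosections at 7 dpa were double-immunostained for P-Stat3 and Mef2. CMs with nuclear or perinuclear cytosolic P-Stat3 were counted in the injury border zone. n=4-6 fish; mean±s.e.m.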

Assay [6] concerns Cardiac Muscle Cell. The experiment in a line: In vivo inhibition of Smyd2 KMT activity in grl5nt-/- mutant Zebrafish assessed as decrease in p-STAT3 level cardiomyocyte at 5 uM by immunostaining analysis. Conditions: Danio rerio. In kind it is functional, cell-based. The method in brief: as §3
Assay [7] addresses N-lysine methyltransferase SMYD2 (Homo sapiens) (UniProt Q9NRG4). The assay can be described thus: Inhibition of Smyd2 KMT activity in human HEK 293T cells co-transfected with Flag-STAT3 and HA-Smyd2b assessed as decrease in Stat3 methylation at 5 to 2.5 uM for 28 hrs by Co-IP assay. Conditions: dose 5-2.5 µM. In kind it is cell-based. The method in brief:
as §1

Assay [8] has the same target. The assay can be described thus: Inhibition of Smyd2 KMT activity in human HEK 293T cells co-transfected with Flag-STAT3 and HA-Smyd2b assessed as decrease in Stat3 phosphorylation at 5 to 2.5 uM for 28 hrs by Co-IP assay. In kind it is cell-based. The note with it: dose 5-2.5 µM. Summed up:
as §1

The nature of assay [9]: In vivo inhibition of Smyd2 KMT activity in Zebrafish assessed as decrease in cardiomyocyte proliferation at 5 uM by immunostaining analysis relative to control. The format is functional. The note with it: Danio rerio, Cardiac muscle cell. The method in brief: as §2
Assay [10] has as its system Cardiac Muscle Cell. The assay can be described thus: In vivo inhibition of Smyd2 KMT activity in grl5nt-/- mutant Zebrafish assessed as decrease in cardiomyocyte proliferation at 5 uM by immunostaining analysis. The format is functional, cell-based. The note with it: Danio rerio. The method in brief: as §2

The structures appear in SMILES notation. Active and inactive are the calls of the source. The rule behind the calls is not given here.

Chain of N-lysine methyltransferase SMYD2 (Homo sapiens) (Q9NRG4 whole entry): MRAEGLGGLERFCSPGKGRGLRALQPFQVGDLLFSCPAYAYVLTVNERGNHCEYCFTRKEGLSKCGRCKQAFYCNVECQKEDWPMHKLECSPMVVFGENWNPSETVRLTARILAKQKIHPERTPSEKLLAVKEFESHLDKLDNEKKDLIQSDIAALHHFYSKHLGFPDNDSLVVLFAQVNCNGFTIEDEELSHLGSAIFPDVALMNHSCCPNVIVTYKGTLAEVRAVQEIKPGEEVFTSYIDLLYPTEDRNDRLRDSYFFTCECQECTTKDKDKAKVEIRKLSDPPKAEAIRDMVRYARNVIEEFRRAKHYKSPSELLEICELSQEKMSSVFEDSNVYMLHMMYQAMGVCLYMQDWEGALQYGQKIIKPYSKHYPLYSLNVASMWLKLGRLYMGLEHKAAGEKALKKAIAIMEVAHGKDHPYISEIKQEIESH

Consider `O=C1COc2c(CCNCCN(C(=O)CCNCCc3ccc(Cl)c(Cl)c3)C3CCCCC3)ccc(O)c2N1`, for which the inhibition result (in [1]; in [2]; with Cardiac Muscle Cell [4]; in the assay with Cardiac Muscle Cell [5]) was “Active” each time. The inhibition in vivo at 10 µM in assay [3] stood at 34%.

Consider `Cc1cn(CCN2CCN(c3ccccc3-c3cc(C#N)cc(C(=O)NCCCN4CCCC4)c3)CC2)c2ccccc12`, for which the inhibition result (with Cardiac Muscle Cell [6]; in assay [7]; in [8]; in the assay with Cardiac Muscle Cell [10]) was “Active” in each case. Further, the inhibition in vivo at 5 µM in [9] was 25%.

As a reminder, the inhibition in vivo is the drop in the measured response relative to a control, in per cent.
